Screening results from PubChem.
In the library only some 3.1% were active in any assay of this set; here they are far more common.
CHO parental Ca: counter-screen: ATP calcium response change in parental CHO cells; inhibition, % at 5.6 µM; AID 463079; parental CHO-K1, ATP-induced calcium, Fluo-8 fluorescence; 330,000 compounds, 0.63% hits;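 active = inhibition above that plate's mean sample inhibition plus 3 SD, cut at about 26% in these data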;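 note: 0% = ATP-challenged DMSO wells and 100% = DMSO wells without ATP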
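material = parental CHO cells | also added = ATP as calcium-mobilizing challenge | dosing = single point at 5.6 µM | detection = intracellular calcium via Fluo-8 no-wash fluorescent dye | read-out = % inhibition | benchmarks = low control ATP plus DMSO, high control DMSO only | repeats = one well per compound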
OX1R antag-1: antagonists of human orexin 1 receptor | O43613 | 330,000 compounds, 0.43% hits | CHO/OX1R cells, Fluo-8 calcium fluorescence, orexin A | inhibition, % at 5 µM | AID 434989;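 active = inhibition above its plate's threshold, mean inhibition of all tested compounds on the plate plus 3 SD, cut at about 37% in these data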;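 note: 0% = orexin A challenge wells and 100% = SB-334867-A antagonist wells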
GalR3 antagonist: blocks the human galanin receptor 3 | O60755 | HEK293 GalR3-CNG cAMP membrane potential fluorescence; galR3 body fused to GalR1 C-terminus | inhibition, % at 3 µM | 360,000 compounds, 0.44% hits;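 active = inhibition above the screen-wide average plus 3 SD, cut at about 13% in these data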;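 note: forskolin and galanin both at EC90 stimulate the cells; cAMP rise reported by CNG channel membrane potential dye signal; 0% = forskolin plus galanin with DMSO and 100% = forskolin alone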
Target sequence (O60755 1-299 limits assumed): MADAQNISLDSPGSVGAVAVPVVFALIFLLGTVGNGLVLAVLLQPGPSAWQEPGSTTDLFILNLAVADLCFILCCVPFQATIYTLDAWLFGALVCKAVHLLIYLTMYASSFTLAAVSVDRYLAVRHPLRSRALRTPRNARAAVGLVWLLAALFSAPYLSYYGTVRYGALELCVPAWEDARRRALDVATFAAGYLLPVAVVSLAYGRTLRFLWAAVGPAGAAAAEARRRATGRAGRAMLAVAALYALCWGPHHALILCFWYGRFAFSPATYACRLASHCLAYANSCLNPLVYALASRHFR
OX1R antag-2: OX1R (human) antagonism | inhibition, % at 6.6 µM | O43613 | AID 485270 | 330,000 compounds, 1.8% hits | OX1R-expressing cells, FRET antagonist read-out; in the data active = inhibition mostly above about 38%, no sharp cut-off; inactive = mostly below about 40%;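 note: 0% = agonist challenge alone and 100% = reference antagonist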
GPR7 antag: antagonists of human GPR7 (neuropeptides B/W receptor 1); inhibition, % at 4.4 µM; 290,000 compounds, 1.1% hits; GPR7-expressing cells, fluorescence antagonist assay; P48145; in the data active = inhibition above about 16%, passing the limit was not always enough;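 note: cells stimulated with the agonist NPW; 0% = agonist with vehicle and 100% = vehicle without agonist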
Target sequence (P48145 whole entry, looked up): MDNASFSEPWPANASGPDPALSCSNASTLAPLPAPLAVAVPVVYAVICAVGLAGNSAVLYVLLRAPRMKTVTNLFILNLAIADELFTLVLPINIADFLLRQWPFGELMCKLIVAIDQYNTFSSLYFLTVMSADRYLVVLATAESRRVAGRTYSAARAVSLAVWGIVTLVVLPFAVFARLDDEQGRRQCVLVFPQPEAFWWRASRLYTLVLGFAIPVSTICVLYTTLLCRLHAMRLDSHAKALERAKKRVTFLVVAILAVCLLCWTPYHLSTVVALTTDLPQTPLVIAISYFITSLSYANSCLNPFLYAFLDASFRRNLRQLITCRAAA
GalR3 conf: GalR3 (human) antagonism, confirmation | shares compounds with GalR3 antagonist | HEK293 GalR3 CNG cAMP biosensor, membrane potential fluorescence; galR3 fused to GalR1 carboxy tail; challenged with forskolin and galanin at EC90 | inhibition, % at 3 µM | 1,600 compounds, 59% hits | AID 652245;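 active = inhibition above the primary screen's cutoff, the mean inhibition of all screened compounds plus 3 SD, cut at about 13% in these data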;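 note: 0% = forskolin plus galanin and 100% = forskolin alone with DMSO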
CNG parental: parental cell agonism counter-screen for GalR3 antagonists; shares compounds with GalR3 antagonist; HEK293-CNG parental cells, cAMP membrane potential fluorescence; normalised: DMSO wells 0%, forskolin wells 100%; activation, % at 3 µM; 1,600 compounds, 10% hits; AID 652268; in the data active = activation above about 1.3%
* hit, by the source's call.

For Cc1ccc(N2C(=O)c3ccccc3NC2C(C)Cc2ccc3c(c2)OCO3)cc1 (stereo unspecified) the results were CHO parental Ca 7, OX1R antag-1 -3, GalR3 antagonist 39*, OX1R antag-2 10, GPR7 antag 2, GalR3 conf 48* and CNG parental 0.
CC1CCN(S(=O)(=O)c2ccc3c(c2)N(CC(=O)NCCCN2C(C)CCCC2C)C(=O)CO3)CC1 (stereo unspecified) was read as CHO parental Ca -6, OX1R antag-1 -8, GalR3 antagonist 3, OX1R antag-2 17 and GPR7 antag -5.
Screening O=C(NCC(F)(F)F)c1ccc2sc([C@@H]3O[C@H](CO)[C@H](O)[C@H](O)[C@H]3O)nc2c1 returned GalR3 antagonist 40*, GalR3 conf 0 and CNG parental 0.
Screening O=C(NS(=O)(=O)N1CCCC1)C1=C(N2CCCC2)COC1=O returned CHO parental Ca -3, OX1R antag-1 1, OX1R antag-2 1, GalR3 conf 0 and CNG parental 0.
Screening CC(C)CN(C(=O)CN1CCN(S(=O)(=O)c2ccc3ccccc3c2)CC1)c1c(N)n(CC(C)C)c(=O)[nH]c1=O returned CHO parental Ca -12, OX1R antag-1 -16, GalR3 antagonist 18*, OX1R antag-2 9, GPR7 antag 1, GalR3 conf -4 and CNG parental 0.
`COc1cc(C2Nc3ccc4ncccc4c3C3=C2C(=O)CCC3)cc(OC)c1O` (stereo unspecified) gave CHO parental Ca -9, OX1R antag-1 -14, GalR3 antagonist 13*, OX1R antag-2 68*, GPR7 antag -1, GalR3 conf 6 and CNG parental 0.
Screening CC(Oc1ccc(Cl)cc1Cl)c1ccnc2nc(N3CCOCC3)nn12 (stereo unspecified) returned CHO parental Ca -14, OX1R antag-1 -20, OX1R antag-2 18, GPR7 antag -6, GalR3 conf 3 and CNG parental 1.
`C#CCOCCOCCOCCNc1nc(N2CCN(C(=O)[C@H]([C@@H](C)CC)n3cc(CCC(=O)O)nn3)CC2)nc(N2CCN(C(=O)[C@H](CCCCN)n3cc(CCC(=O)O)nn3)CC2)n1` gave GalR3 conf -3 and CNG parental 0.
For COc1ccccc1NC(=O)NNC(=O)c1ccc2ccccc2c1O the results were GalR3 antagonist 0 and GPR7 antag -7.
For Cc1oc(-c2ccc(Cl)cc2)nc1CSCC(=O)NC1CCN(Cc2ccccc2)CC1 the results were CHO parental Ca -20, OX1R antag-1 -48, GalR3 antagonist 96*, OX1R antag-2 -1, GPR7 antag 9, GalR3 conf 106* and CNG parental 1.
Screening O=S(=O)(c1ccccc1)N1CCC(O)(CSc2ccccc2)CC1 returned CHO parental Ca -2, OX1R antag-1 -5, GalR3 antagonist -4, OX1R antag-2 34 and GPR7 antag 7.
`Cc1oc(-c2ccc(Cl)cc2)nc1CN1CCCC(C(=O)NCc2cccnc2)C1` (stereo unspecified) gave CHO parental Ca -18, OX1R antag-1 -19, GalR3 antagonist 83*, OX1R antag-2 24, GPR7 antag -9, GalR3 conf 111* and CNG parental 0.
For O=C(O)/C(=C\c1ccc2ccccc2c1)c1cccc2ccccc12 the results were CHO parental Ca -6, OX1R antag-1 -15, GalR3 antagonist -3 and OX1R antag-2 18.
`COc1cc(/C=N/NC(N)=O)ccc1OCC(=O)Nc1ccc(C)c(C)c1` gave CHO parental Ca -4, OX1R antag-1 -12, GalR3 antagonist 24*, OX1R antag-2 1, GPR7 antag -6, GalR3 conf 32* and CNG parental -1.
COC(CNS(=O)(=O)c1ccc(S(=O)(=O)N2CCCC2)cc1)OC was read as CHO parental Ca -8, OX1R antag-1 -12, GalR3 antagonist 13*, OX1R antag-2 23, GPR7 antag -3, GalR3 conf 7 and CNG parental 0.
`CCN(CC)C(=O)CSc1nnc(SC(C)C(=O)NC2CC2)s1` (stereo unspecified) gave CHO parental Ca -5, OX1R antag-1 1, GalR3 antagonist -4 and OX1R antag-2 17.
`COc1ccc(-n2nnnc2SCC(=O)Nc2c(C)n[nH]c2C)cc1` gave CHO parental Ca 3, OX1R antag-1 16, GalR3 antagonist -2 and OX1R antag-2 10.
`CC1(C(=O)NS(=O)(=O)c2cccc(Cl)c2)CCN1C(=O)c1ccccc1` (stereo unspecified) gave GalR3 antagonist -4.
Screening CC12CCC(=O)N1C(C(=O)NNC(=O)c1ccc(Br)cc1)CS2 (stereo unspecified) returned CHO parental Ca -4, OX1R antag-1 -5, GalR3 antagonist -5 and OX1R antag-2 1.
Screening COc1ccccc1N1CCN(C2CCCN(C(=O)CCc3ccccn3)C2)CC1 (stereo unspecified) returned GalR3 antagonist -3 and GPR7 antag -9.
Screening COc1ccccc1CNC(=O)[C@H](CCSC)NC(=O)[C@@H]1Cc2ccccc2CN1 returned CHO parental Ca -23, OX1R antag-1 -42, GalR3 antagonist 22*, OX1R antag-2 17, GPR7 antag 1, GalR3 conf 12 and CNG parental 0.
COc1cccc(-n2ccnc2SCC(=O)Nc2ccccc2)c1 was read as CHO parental Ca -23, OX1R antag-1 -12, GalR3 antagonist -2, OX1R antag-2 41 and GPR7 antag 18.
Screening CCCc1cc(=O)oc2c3c(cc(OCC(=O)NCc4ccncc4)c12)OC(C)(C)CC3 returned CHO parental Ca -21, OX1R antag-1 -30, GalR3 antagonist 15*, OX1R antag-2 12, GPR7 antag 6, GalR3 conf 7 and CNG parental 0.
CCCCC(=O)N/N=C/c1ccc(N2CCOCC2)c([N+](=O)[O-])c1 was read as CHO parental Ca -2, OX1R antag-1 0, GalR3 antagonist 14*, OX1R antag-2 28, GPR7 antag -11, GalR3 conf 11 and CNG parental 0.
O=C(/C=C/c1cccc(Cl)c1)Nc1ncccn1 was read as CHO parental Ca -9, OX1R antag-1 -11, GalR3 antagonist -3, OX1R antag-2 25 and GPR7 antag -9.
Screening COC(=O)c1ccc(CN2C(=O)NC3(CCC(C)CC3)C2=O)cc1 (stereo unspecified) returned CHO parental Ca -7, OX1R antag-1 0, GalR3 antagonist -2, OX1R antag-2 5 and GPR7 antag 8.
`COc1cc2ccccc2c2c1CCCC2=O` gave CHO parental Ca -28, OX1R antag-1 -11, OX1R antag-2 28, GPR7 antag -10, GalR3 conf -6 and CNG parental 1.
`Cc1cc2nc3n(c2cc1C)CC1CC(C(=O)NCc2ccco2)N(C)C31` (stereo unspecified) gave CHO parental Ca -7, OX1R antag-1 -6, GalR3 antagonist -4 and OX1R antag-2 3.
`CC1CCN(C(=O)CCCC(=O)N2CCC(C)CC2)CC1` gave CHO parental Ca -9, OX1R antag-1 -26, GalR3 antagonist 2, OX1R antag-2 5 and GPR7 antag -15.
